Results: ChEMBL document CHEMBL4390678, “Structure-Activity Relationship of Purine and Pyrimidine Nucleotides as Ecto-5'-Nucleotidase (CD73) Inhibitors” (J Med Chem, 2019)
pEC50, pIC50, pKi: −log10 of the molar value. The source made the active and inactive calls. No cut-off for these calls is given here.

Experiments:
[1] = target: T1, 5'-nucleotidase (Rattus norvegicus) (UniProt P21588); assay: Inhibition of recombinant rat C-terminal His-tagged soluble form of CD73 expressed in baculovirus infected Sf9 insect cells at 1 uM using [2,8-3H]AMP as substrate measured after 25 mins by scintillation counting method relative to control
T1 sequence (whole entry): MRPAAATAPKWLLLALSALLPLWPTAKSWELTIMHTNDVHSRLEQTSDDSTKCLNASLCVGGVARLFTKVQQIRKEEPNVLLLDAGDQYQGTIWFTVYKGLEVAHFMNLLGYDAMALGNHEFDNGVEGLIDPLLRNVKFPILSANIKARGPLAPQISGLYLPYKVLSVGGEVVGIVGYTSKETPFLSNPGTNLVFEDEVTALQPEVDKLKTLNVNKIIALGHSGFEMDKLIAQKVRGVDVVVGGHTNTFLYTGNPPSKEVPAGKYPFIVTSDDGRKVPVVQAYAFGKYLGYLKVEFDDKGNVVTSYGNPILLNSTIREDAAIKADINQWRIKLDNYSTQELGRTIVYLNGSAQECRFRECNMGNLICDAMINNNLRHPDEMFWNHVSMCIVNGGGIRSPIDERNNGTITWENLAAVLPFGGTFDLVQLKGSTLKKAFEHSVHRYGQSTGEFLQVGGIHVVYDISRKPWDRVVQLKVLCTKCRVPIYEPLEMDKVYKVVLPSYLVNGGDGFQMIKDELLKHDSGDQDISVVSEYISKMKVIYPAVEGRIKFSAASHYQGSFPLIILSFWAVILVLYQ
Procedure, shortened: (§1)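 Enzyme is soluble rat CD73 from Sf9 cells, 1.63 ng per vial, in 25 mM Tris, 140 mM NaCl, 25 mM NaH2PO4, pH 7.4. […] Stopped by LaCl3 precipitation and GF/B filtration, then counted. Each compound first screened at 1 µM.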

5'-nucleotidase [2] = target: T2, 5'-nucleotidase (Rattus norvegicus, UniProt P21588); assay: Inhibition of recombinant rat C-terminal His-tagged soluble form of CD73 expressed in baculovirus infected Sf9 insect cells using [2,8-3H]AMP as substrate measured after 25 mins by scintillation counting method; procedure, shortened: as §1
T2 sequence (P21588 whole entry): T1 sequence (whole entry)

5'-nucleotidase [3] = target: T3, 5'-nucleotidase (Homo sapiens, UniProt P21589); assay: Inhibition of CD73 in human tonsils at 100 nM using AMP as substrate preincubated for 30 mins followed by substrate addition and measured after 45 mins by lead nitrate-based histochemical analysis
T3 sequence (P21589 whole entry): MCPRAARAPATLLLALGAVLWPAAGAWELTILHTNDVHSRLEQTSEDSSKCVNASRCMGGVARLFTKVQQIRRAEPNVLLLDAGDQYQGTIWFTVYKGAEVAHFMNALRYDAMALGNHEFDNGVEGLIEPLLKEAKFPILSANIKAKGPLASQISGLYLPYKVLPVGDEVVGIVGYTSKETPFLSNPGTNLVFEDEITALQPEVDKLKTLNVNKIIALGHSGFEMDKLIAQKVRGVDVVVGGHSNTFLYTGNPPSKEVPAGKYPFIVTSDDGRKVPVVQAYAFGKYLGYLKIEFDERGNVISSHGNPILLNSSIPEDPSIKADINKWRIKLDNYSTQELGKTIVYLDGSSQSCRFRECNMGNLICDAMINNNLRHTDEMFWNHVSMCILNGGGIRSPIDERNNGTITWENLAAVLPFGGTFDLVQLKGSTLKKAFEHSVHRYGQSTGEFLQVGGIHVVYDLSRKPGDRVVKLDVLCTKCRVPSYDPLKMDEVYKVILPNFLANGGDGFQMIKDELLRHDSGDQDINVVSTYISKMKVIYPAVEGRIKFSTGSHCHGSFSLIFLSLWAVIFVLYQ
Procedure, shortened: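 Tonsil cryosections pre-incubated 30 min in Trizma-maleate sucrose buffer (pH 7.4) with 2 mM levamisole and inhibitor. […] Deposit developed with 0.5% (NH4)2S and quantified as grayscale mean pixel intensity of five germinal centers versus control (ANOVA, Dunnett).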

Homo sapiens [4] = species on record: Homo sapiens; assay: (§2) Inhibition of cytosolic nucleotidase in MaMel.65-CD73 cell cytosolic extract (unknown origin) at 100 uM using AMP as substrate preincubated for 5 mins followed by substrate addition and measured after 60 mins by malachite green oxalate dye based colorimetric method relative to control
Procedure, shortened: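 Cytosolic extract of CRISPR CD73-knockout MaMel.65 melanoma cells, 15.25 µg, in 50 mM Tris pH 7.0 with 100 mM KCl and 5 mM MgCl2. […] After 60 min, heat-stopped at 95°C. Released phosphate read with malachite green/molybdate at 600 nm. Levamisole 1 mM plus NaF 5 mM served as positive control. Three experiments in duplicate.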

P2Y purinoceptor 6 [5] = target: T4, P2Y purinoceptor 6 (Homo sapiens, UniProt Q15077); assay: Agonist activity at human P2Y6 receptor expressed in human 1321N1 cells assessed as induction of calcium mobilization by calcium-4 dye based FLIPR assay; type: functional, cell-based
T4 sequence (Q15077 whole entry): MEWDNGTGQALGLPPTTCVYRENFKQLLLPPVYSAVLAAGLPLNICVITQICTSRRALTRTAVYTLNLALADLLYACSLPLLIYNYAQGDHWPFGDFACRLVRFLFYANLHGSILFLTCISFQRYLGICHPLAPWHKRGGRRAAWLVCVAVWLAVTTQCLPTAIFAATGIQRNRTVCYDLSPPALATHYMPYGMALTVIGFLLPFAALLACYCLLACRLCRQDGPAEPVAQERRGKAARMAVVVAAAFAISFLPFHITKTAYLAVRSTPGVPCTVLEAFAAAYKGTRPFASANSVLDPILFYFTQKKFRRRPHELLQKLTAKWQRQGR

5'-nucleotidase [6] = target: T3, 5'-nucleotidase; assay: Inhibition of CD73 in human MDA-MB-231 cell membranes using [2,8-3H]AMP as substrate measured after 25 mins by scintillation counting method
Procedure, shortened: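 MDA-MB-231 membranes (7.4 ng protein per vial) in 25 mM Tris, 140 mM NaCl, 25 mM NaH2PO4, pH 7.4. […] Stopped with cold LaCl3/acetate buffer pH 4.0 and filtered on GF/B. Background-subtracted and normalized to the uninhibited control.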

5'-nucleotidase [7] = target: T3, 5'-nucleotidase; assay: Inhibition of recombinant human C-terminal His-tagged soluble form of CD73 expressed in baculovirus infected Sf9 insect cells using [2,8-3H]AMP as substrate measured after 25 mins by scintillation counting method
Procedure, shortened: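 Soluble human CD73 lacking the GPI signal, with a C-terminal 6xHis tag, secreted from baculovirus-infected Sf9 cells and purified on Ni-NTA; 0.365 ng per vial. […] Product separated by lanthanum chloride precipitation and filtration, then scintillation counted.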

P2Y purinoceptor 14 = target: T5, P2Y purinoceptor 14 (Homo sapiens, UniProt Q15391); assay: (§3) Displacement of 6-Amino-9-(2-carboxy-4-((6-(4-(4-(4-(4-(3-carboxy-6-(4-(trifluoromethyl)phenyl)-naphthalen-1-yl)phenyl)piperidin-1-yl)butyl)-1H-1,2,3-triazol-1-yl)hexyl)carbamoyl)-phenyl)-3-iminio-5-sulfo-3H-xanthene-4-sulfonate from recombinant human P2Y14 receptor expressed in CHO cells preincubated for 30 mins followed by tracer addition and measured after 30 mins by flow cytometry; type: cell-based
T5 sequence (Q15391 whole entry): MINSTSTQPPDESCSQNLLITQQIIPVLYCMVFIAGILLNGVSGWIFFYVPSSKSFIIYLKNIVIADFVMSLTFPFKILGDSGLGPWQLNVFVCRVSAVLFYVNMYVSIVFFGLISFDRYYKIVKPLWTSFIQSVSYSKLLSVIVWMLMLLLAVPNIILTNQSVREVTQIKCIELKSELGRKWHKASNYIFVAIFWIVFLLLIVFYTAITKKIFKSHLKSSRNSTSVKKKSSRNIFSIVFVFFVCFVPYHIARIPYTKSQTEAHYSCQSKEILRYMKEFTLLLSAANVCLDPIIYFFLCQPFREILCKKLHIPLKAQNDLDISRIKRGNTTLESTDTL

5'-nucleotidase [8] = target: T3, 5'-nucleotidase; assay: Inhibition of CD73 in human tonsils using AMP as substrate preincubated for 30 mins followed by substrate addition and measured after 45 mins by lead nitrate-based histochemical analysis
Procedure, shortened: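 Human tonsil cryosections pre-incubated 30 min in Trizma-maleate sucrose buffer (40 mM Trizma maleate, 0.25 M sucrose, pH 7.4) with 2 mM levamisole plus inhibitor at 1, 10 or 100 nM. […] Pi deposit developed with 0.5% (NH4)2S. Read-out is mean grayscale pixel intensity of five matched germinal centers versus untreated control. One-way ANOVA with Dunnett's test.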

[9] = target: T6, P2Y purinoceptor 14 (Homo sapiens) (UniProt Q15391); assay: as §3, with “cells at 3 uM” for “cells”; type: cell-based
T6 sequence (whole entry): T5 sequence (Q15391 whole entry)

P2Y purinoceptor 6 [10] = target: T4, P2Y purinoceptor 6; assay: Agonist activity at human P2Y6 receptor expressed in human 1321N1 cells assessed as induction of calcium mobilization at 3 uM by calcium-4 dye based FLIPR assay relative to control; type: functional, cell-based
Homo sapiens [11] = species on record: Homo sapiens; conditions: 1 mM
Homo sapiens [12] = species on record: Homo sapiens; assay: as §2, with “origin) at 5 mM using AMP” for “origin) at 100 uM using AMP”, “60 mins in presence of levamisole by malachite” for “60 mins by malachite”
Procedure, shortened: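 Cytosolic extract (15.25 µg) from CRISPR CD73-knockout melanoma cells in 50 mM Tris pH 7.0, 100 mM KCl, 5 mM MgCl2. […] Released phosphate read by malachite green/molybdate absorbance at 600 nm. Levamisole 1 mM plus NaF 5 mM as positive control; three independent experiments in duplicate.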

Row | SMILES | inhibition [1] [%] | pKi (5'-nucleotidase [2]) | inhibition (5'-nucleotidase [3]) | inhibition (Homo sapiens [4]) [%] | pEC50 (P2Y purinoceptor 6 [5]) | pKi (5'-nucleotidase [6]) | pKi (5'-nucleotidase [7]) | pIC50 (P2Y purinoceptor 14) | inhibition (5'-nucleotidase [8]) | inhibition [9] | Activity (P2Y purinoceptor 6 [10]) [%] | inhibition (Homo sapiens [11]) [%] | inhibition (Homo sapiens [12]) [%]
1 | Nc1ncnc2c1ncn2[C@@H]1O[C@H](COP(=O)(O)CP(=O)(O)O)[C@@H](O)[C@H]1O [PHOSPHOMETHYLPHOSPHONIC ACID ADENOSYL ESTER] | > 50 | 6.78 | Active |  |  |  |  |  |  |  |  |  | 
2 | O=C(Nc1ccn([C@@H]2O[C@H](COP(=O)(O)CP(=O)(O)O)[C@@H](O)[C@H]2O)c(=O)n1)c1ccccc1 | > 50 | 7.86 |  | -3 | 5.86 | 8.25 | 8.34 | 5.18 |  |  |  |  | 
3 | Cn1c(=NOCc2ccccc2)ccn([C@@H]2O[C@H](COP(=O)(O)CP(=O)(O)O)[C@@H](O)[C@H]2O)c1=O | > 50 | 8.44 |  | -2 | < 5.52 | 8.10 |  | < 5.52 | Dose-dependent effect | inactive | 3.6 |  | 
4 | O=c1[nH]c(=O)n([C@@H]2O[C@H](COP(=O)(O)CP(=O)(O)O)[C@@H](O)[C@H]2O)cc1F | > 50 | 7.83 |  | 4 | 6.69 | 8.35 | 8.27 | 6.44 |  |  |  |  | 
5 | c1ccc([C@H]2CN3CCSC3=N2)cc1 |  |  |  |  |  |  |  |  |  |  |  | 70 | 
6 | [F-].[Na+] |  |  |  |  |  |  |  |  |  |  |  |  | 70
